From ChEMBL document CHEMBL1821649, “Synthesis, characterization of some benzazoles bearing pyridine moiety: search for novel anticancer agents” (2011)

Test system: UO-31
Test: Antitumor activity against human UO31 cells at 10^-5 M after 48 hrs by SRB assay
Type: functional
Conditions: UO-31, 48 h, read-out: GI
Summary of the method: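 Single-dose screen following the National Cancer Institute Drug Evaluation Branch protocol, run on the NCI panel of 60 human tumour cell lines covering nine cancer types. Percent growth of treated cells was recorded and reported as percentage growth inhibition (GI%). Compounds meeting preset inhibition thresholds advanced to a five-dose, 10-fold dilution series.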

Cc1cc2nc(-c3c(N)ncc(C#N)c3-c3ccc(O)cc3)[nH]c2cc1C
inhibition of growth at 10 µM: 33.4%
